Data reported in ChEMBL document CHEMBL2417361, “Investigation of acyclic uridine amide and 5'-amido nucleoside analogues as potential inhibitors of the Plasmodium falciparum dUTPase” (Bioorg Med Chem, 2013).

Key:
[1] = Inhibition of recombinant Plasmodium falciparum dUTPase expressed in Escherichia coli BL21 (DE3) using dUTP as substrate by spectrophotometric analysis
In short: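 Recombinant enzyme from IPTG-induced E. coli BL21(DE3), purified by phosphocellulose and gel filtration to ≥96% purity, stored in 10 mM bicine/5 mM MgCl2 pH 8. Stopped-flow mixing of 30 nM PfdUTPase with 50 µM dUTP, 5 mM MgCl2, 1 mg/mL BSA and 100 mM KCl. Proton release tracked with cresol red/bicine (pH 8) at 573 nm. Vmax and KMapp fitted by integrated Michaelis–Menten equation.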

[2] = biological target: T1, Deoxyuridine 5'-triphosphate nucleotidohydrolase, mitochondrial (Homo sapiens, UniProt P33316); assay: Inhibition of recombinant human dUTPase expressed in Escherichia coli BL21 (DE3) using dUTP as substrate by spectrophotometric analysis
T1 sequence (P33316 whole entry): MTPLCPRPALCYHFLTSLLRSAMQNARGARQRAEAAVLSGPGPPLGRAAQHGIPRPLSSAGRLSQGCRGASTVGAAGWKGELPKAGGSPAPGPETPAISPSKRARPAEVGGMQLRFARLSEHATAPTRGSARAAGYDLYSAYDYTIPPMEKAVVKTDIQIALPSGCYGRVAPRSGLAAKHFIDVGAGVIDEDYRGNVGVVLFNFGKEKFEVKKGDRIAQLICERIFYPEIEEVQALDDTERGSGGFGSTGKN
In short: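 Human enzyme expressed in IPTG-induced E. coli BL21(DE3) and purified like the parasite enzyme (phosphocellulose, then gel filtration, ≥96% pure). Hydrolysis after rapid mixing was read as proton release using a cresol red/bicine indicator pair (pH 8, 573 nm), with absorbance change kept within 0.1 units. Vmax and KMapp were fitted to the integrated Michaelis–Menten equation.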

[3] = Selectivity index, ratio of Ki for human dUTPase to Ki for recombinant Plasmodium falciparum dUTPase
[4] = Selectivity index, ratio of EC50 for rat L6 cells to EC50 for Plasmodium falciparum K1; type: toxicity, cell-based; settings: read-out: Ratio EC50
Plasmodium falciparum = assay: Antiparasitic activity against chloroquine/pyrimethamine-resistant Plasmodium falciparum K1 infected in erythrocytes assessed as parasite growth inhibition after 48 hrs by [3H]-hypoxanthine incorporation assay; type: functional, organism-based
L6 = assay: Cytotoxicity against rat L6 cells after 72 hrs by Alamar Blue assay; type: cell-based; settings: L6, 72 h
In short: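 Rat skeletal myoblast L6 line, with podophyllotoxin as control. EC50 is the mean of two independent assays.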

SMILES | Ki [1] | Ki [2] | Ratio Ki [3] | selectivity ratio [4] | EC50 (Plasmodium falciparum) | EC50 (L6)
O=c1ccn([C@H]2C[C@H](O)[C@@H](CNC(c3ccccc3)(c3ccccc3)c3ccccc3)O2)c(=O)[nH]1 | 0.2 µM |  |  |  |  | 
O=C(NCCCO)C(c1ccccc1)c1ccccc1 | > 100 µM | 1000 µM | 13 |  |  | 
O=c1ccn(CCCCNC(c2ccccc2)(c2ccccc2)c2ccccc2)c(=O)[nH]1 |  |  |  | 9 |  | 
O=c1ccn(CCCNC(c2ccccc2)c2ccccc2)c(=O)[nH]1 | 5.7 µM | 10 µM |  | 49 | 5.5 µM | 269 µM
O=C(c1ccccc1)n1c(=O)ccn(CCCNC(=O)C(c2ccccc2)(c2ccccc2)c2ccccc2)c1=O | > 100 µM | 1000 µM | 56 |  |  | 
O=c1ccn(CCCCNC(c2ccccc2)c2ccccc2)c(=O)[nH]1 | 5.7 µM | 63 µM |  | 38 | 2.6 µM | 99 µM
O=C(NCCCn1ccc(=O)[nH]c1=O)C(c1ccccc1)(c1ccccc1)c1ccccc1 |  | 1000 µM |  |  |  | 
O=C(CCCn1ccc(=O)[nH]c1=O)NC(c1ccccc1)c1ccccc1 |  | 1000 µM |  |  |  | 
O=c1ccn(CCCOC(c2ccccc2)(c2ccccc2)c2ccccc2)c(=O)[nH]1 |  |  |  | 5 |  | 
O=c1ccn(CCCCOC(c2ccccc2)c2ccccc2)c(=O)[nH]1 | 0.5 µM | 49 µM |  | 7 | 14 µM | 104 µM
O=c1ccn(CCCCCCNC(c2ccccc2)(c2ccccc2)c2ccccc2)c(=O)[nH]1 |  |  |  | 36 |  | 
O=c1ccn(CCCCCCOC(c2ccccc2)(c2ccccc2)c2ccccc2)c(=O)[nH]1 |  |  |  | 19 |  | 
O=C(NCCCO)C(c1ccccc1)(c1ccccc1)c1ccccc1 |  |  | 1 |  |  | 
O=C(CCCn1ccc(=O)[nH]c1=O)NC(c1ccccc1)(c1ccccc1)c1ccccc1 |  | 1000 µM |  |  |  | 
O=c1ccn([C@H]2C[C@H](O)[C@@H](CNC(c3ccccc3)c3ccccc3)O2)c(=O)[nH]1 | 0.2 µM | > 100 µM |  | > 20 | 12 µM | > 229 µM
O=C(O)CCCn1ccc(=O)[nH]c1=O | > 100 µM | 1000 µM | 400 |  |  | 
